# Assay results published in ChEMBL document CHEMBL1130386, “Structure-activity relationship of newly synthesized quinoline derivatives for reversal of multidrug resistance in cancer” (1997).
# Test system: K562
# Assay: MDR-reversing activity in K562/ADM cells at 1 uM concentration of [3H]-VCR (vincristine), activity expressed relative to verapamil.
# Format: functional, Homo sapiens
# In short: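 K562/ADM cells at 1.5 × 10^6/mL in growth medium with 10 mM HEPES were incubated at 37 °C with 30 nM [3H]VCR (5.6 Ci/mmol), with or without modulator (1 µM) or verapamil. At intervals, aliquots were spun through a 4:1 silicone oil/liquid paraffin layer. Pellets were lysed overnight in 0.5 N KOH and counted by liquid scintillation. Intracellular VCR was scaled to verapamil.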
row,SMILES,Activity
1,OC(COc1cccc2ncccc12)CN1CCN(Cc2ccccc2)CC1 (stereo unspecified),123%
2,OC(COc1cccc2ncccc12)CN1CCN(C2c3ccccc3CCc3ccccc32)CC1 (stereo unspecified),371%
3,O=C(C(c1ccccc1)c1ccccc1)N1CCN(CC(O)COc2cccc3ncccc23)CC1 (stereo unspecified) [DOFEQUIDAR],381%
4,OC(COc1cccc2ncccc12)CN1CCN(C(c2ccc(F)cc2)c2ccc(F)cc2)CC1 (stereo unspecified),265%
5,O=C(C(c1ccc(F)cc1)c1ccc(F)cc1)N1CCN(CC(O)COc2cccc3ncccc23)CC1 (stereo unspecified),263%
6,OC(COc1cccc2ncccc12)CN1CCC(=C(c2ccccc2)c2ccccc2)CC1 (stereo unspecified),309%
7,CN1CCN(CC(O)COc2cccc3ncccc23)CC1 (stereo unspecified),47%
8,OC(COc1cccc2ncccc12)CN1CCN(C2c3ccccc3-c3ccccc32)CC1 (stereo unspecified),229%
9,O=C(C1c2ccccc2-c2ccccc21)N1CCN(CC(O)COc2cccc3ncccc23)CC1 (stereo unspecified),213%
10,OC(COc1cccc2ncccc12)CN1CCN(CC(c2ccccc2)c2ccccc2)CC1 (stereo unspecified),327%
11,COc1ccc(C(c2ccc(OC)cc2)N2CCN(CC(O)COc3cccc4ncccc34)CC2)cc1 (stereo unspecified),260%
12,OC(COc1cccc2ncccc12)CN1CCN(C2c3ccccc3COc3ccccc32)CC1 (stereo unspecified),414%
13,OC(COc1cccc2ncccc12)CN1CCN(C2c3ccccc3CCc3cccnc32)CC1 (stereo unspecified),316%
14,O=C1C(=O)N(C2c3ccccc3CCc3ccccc32)CCN1CC(O)COc1cccc2ncccc12 (stereo unspecified),81%
15,O=C(C1c2ccccc2Oc2ccccc21)N1CCN(CC(O)COc2cccc3ncccc23)CC1 (stereo unspecified),279%
16,CCCCCCCCCCCCCCCCCCN1CCN(CC(O)COc2cccc3ncccc23)CC1 (stereo unspecified),55%
17,OC(CNCC(c1ccccc1)c1ccccc1)COc1cccc2ncccc12 (stereo unspecified),117%
18,OC(COc1cccc2ncccc12)CN1CCN(C(c2ccccc2)c2ccc(Cl)cc2)CC1 (stereo unspecified),243%
19,OC(COc1cccc2ncccc12)CN1CCN(C(c2ccccc2)c2ccccc2)CC1 (stereo unspecified),358%
20,OC(COc1cccc2ncccc12)CN1CCC(=C2c3ccccc3CCc3ccccc32)CC1 (stereo unspecified),374%
21,OC(COc1cccc2ccccc12)CN1CCN(C(c2ccccc2)c2ccccc2)CC1 (stereo unspecified),32%
22,OC(COc1cccc2ncccc12)CN1CCNCC1 (stereo unspecified),65%
23,OC(COc1cccc2ncccc12)CN1CCN(C(c2ccccc2)c2cccs2)CC1 (stereo unspecified),428%
24,OC(COc1cccc2ncccc12)CN1CCC(=C(c2ccc(F)cc2)c2ccc(F)cc2)CC1 (stereo unspecified),246%
25,OC(COc1ccccc1)CN1CCN(C(c2ccccc2)c2ccccc2)CC1 (stereo unspecified),56%
26,OC(CNCCC(c1ccccc1)c1ccccc1)COc1cccc2ncccc12 (stereo unspecified),343%
